In ChEMBL document CHEMBL1124512, “Synthesis of 3-deazaneplanocin A, a powerful inhibitor of S-adenosylhomocysteine hydrolase with potent and selective in vitro and in vivo antiviral activities” (1989):
≈ marks a conversion by molar mass, not a printed value. Where “and” joins values, the source holds several entries; their conditions need not be identical. Equal entries are not always repeated.

Assays:
Human respirovirus 3 [1] = assay: Inhibitory dose against Parainfluenza type 3 viral strain Huebner C243 in H.Ep-2 cell line; format: functional; settings: Human respirovirus 3, HEp-2; read-out: ID50 (the source's name)
Human respirovirus 3 [2] = assay: Viral rating activity against Parainfluenza type 3 viral strain Huebner C243 in H.Ep-2 cell line; format: functional
How it was run: (§1)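 Virus rating is a weighted score combining the degree of inhibition of the virus-induced cytopathogenic effect with the degree of cytotoxicity. USAMRIID ratings were multiplied by 3 to convert them to the Ehrlich scale.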

[3] = Ratio of minimum toxic compound concentration to inhibitory dose against Parainfluenza type 3 viral strain Huebner C243 in H.Ep-2 cell line; format: functional
How it was run: (§2)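 Selectivity index is the minimum toxic drug concentration (μg/mL) divided by the ID50 for inhibition of the virus-induced cytopathogenic effect.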

Mus musculus [4] = assay: In vivo anti-viral activity against Vaccinia tailpox mice model at dose 300 mg/kg (tested on 20 mice - Experiment 1); format: functional
Vaccinia virus [5] = assay: Inhibitory dose against vaccinia viral strain Lederle CA in vero cell line; format: functional, Orthopoxvirus vaccinia
Vaccinia virus [6] = assay: Viral rating activity against vaccinia viral strain Lederle CA in vero cell line; format: functional, Orthopoxvirus vaccinia; how it was run: as §1
[7] = Ratio of minimum toxic compound concentration to inhibitory dose against vaccinia viral strain Lederle CA in vero cell line; format: functional; how it was run: as §2
Mus musculus [8] = assay: In vivo anti-viral activity against Vaccinia tailpox mice model at dose 300 mg/kg (tested on 20 mice - Experiment 2); format: functional
[9] = test system: Vesicular stomatitis virus; assay: (§3) Viral rating activity against vesicular stomatitis viral strain Indiana in L929 cell line; format: functional; how it was run: as §1
[10] = Ratio of minimum toxic compound concentration to inhibitory dose against vesicular stomatitis viral strain Indiana in L929 cell line; format: functional; how it was run: as §2
Mus musculus [11] = assay: In vivo anti-viral activity against Vaccinia tailpox mice model at dose 8 mg/kg (tested on 19 mice - Experiment 2); format: functional
Mus musculus [12] = assay: In vivo anti-viral activity against Vaccinia tailpox mice model at dose 8 mg/kg (tested on 20 mice - Experiment 1); format: functional
Mus musculus [13] = assay: In vivo anti-viral activity against Vaccinia tailpox mice model at dose 4 mg/kg (tested on 20 mice - Experiment 2); format: functional
[14] = test system: Vesicular stomatitis virus; assay: as §3; format: functional; how it was run: as §1; remark: listed apart in the source
Yellow fever virus [15] = assay: Inhibitory dose against yellow fever viral strain Asibi in vero cell line; format: functional; settings: read-out: ID50 (the source's name)
Yellow fever virus [16] = assay: Viral rating activity against yellow fever viral strain Asibi in vero cell line; format: functional; how it was run: as §1
[17] = Ratio of minimum toxic compound concentration to inhibitory dose against yellow fever viral strain Asibi in vero cell line; format: functional; how it was run: as §2
[18] = test system: Vesicular stomatitis virus; assay: Inhibitory dose against vesicular stomatitis viral strain Indiana in L929 cell line; format: functional
Yellow fever virus [19] = assay: Viral rating of activity against yellow fever viral strain Asibi in vero cell line; format: functional; how it was run: as §1

Row | SMILES | IC50 (Human respirovirus 3 [1]) [µg/mL] | VR (Human respirovirus 3 [2]) | Selectivity index [3] | VR (Vaccinia virus [6]) | VR [9] | IC50 (Yellow fever virus [15]) [µg/mL] | Selectivity index [17] | other results
1 | NC(=O)c1ncn([C@@H]2O[C@H](CO)[C@@H](O)[C@H]2O)n1 [RIBAVIRIN] | 17.5 (≈ 71.7 µM) | 2.5 | 5.7 |  |  |  |  | 
2 | Nc1ncnc2c1ncn2[C@@H]1O[C@H](CO)[C@@H](O)[C@@H]1O [VIDARABINE] |  |  |  | 3.7 and 4.2 and 3.6 |  |  |  | Protection (Mus musculus [4]): 56%; ID50 (Vaccinia virus [5]): 1 µg/mL and 1.8 µg/mL; IC50 (Vaccinia virus [5]; Orthopoxvirus vaccinia, Vero, read-out: ID50 (the source's name)): 2 µg/mL (≈ 7.48 µM); Selectivity index [7]: 16.3 and 32.2 and 17.9; Protection (Mus musculus [8]): 88%
3 | Nc1nccc2c1ncn2[C@@H]1C[C@H](CO)[C@@H](O)[C@H]1O [3-DEAZAARISTEROMYCIN A] |  |  |  |  | 3.1 and 3.2 and 3.5 and 3.3 |  |  | Selectivity index [10]: 3.6 and 3.8 and 7.2
4 | Nc1nccc2c1ncn2C1C=C(CO)C(O)C1O (stereo not drawn) [3-DEAZANEPLANOCIN A] | 0.05 (≈ 0.191 µM) | 3.6 | 2 | 3.1 and 5.4 and 4.5 | 4.7 | 1 (≈ 3.81 µM) | 0.3 | Protection (Mus musculus [11]): 84%; Protection (Mus musculus [12]): 74%; Protection (Mus musculus [13]): 82%; VR [14]: 3.6 and 4.2; VR (Yellow fever virus [16]): 2.9; ID50 [18]: 0.07 µg/mL and 0.2 µg/mL; IC50 ([18]; read-out: ID50 (the source's name)): 0.3 µg/mL (≈ 1.14 µM)
5 | c1c[se]cn1 [SELENAZOLE] |  |  |  |  |  | 3.3 (≈ 25 µM) | 1 | VR (Yellow fever virus [19]): 2.4
